The results in this text go back to publication PMC3778918 (Clinical cancer research : an official journal of the …, 2013).

“Also recorded” adds a separate entry of the source.

The term AUC(0-inf) denotes the area under the concentration-time curve extrapolated to infinity.

The nature of data set [1]: Paclitaxel pharmacokinetics in plasma and tumor. The data set is classed as in vivo, transgenic FVB/n mice bearing the MMTV-Neu transgene.
Data set [2] concerns T11/TP53−/− tumors. The data set can be described thus: Short-term tumor volume response, T11/TP53-/- OST. In kind it is in vivo, mice (BALB/c). To be noted: T11/TP53−/− model, 14-day treatment.
Data set [3] has as its system MMTV-Neu tumors. The data set can be described thus: Short-term tumor volume response, MMTV-Neu GEMM. To be noted: MMTV-Neu model; for Tumor response (change in tumor volume), in words: 21-day treatment. The data set is classed as in vivo, mice (FVB/n). A digest of the protocol:
(§1)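 FVB/n transgenic mice bred in-house, enrolled at spontaneous mammary tumor onset (~0.5 cm), randomized to treatment or untreated control groups. Injectable agents given i.p. once weekly, three doses over 21 days; oral agents milled into chow, given continuously; combinations at single-agent doses. Caliper and/or ultrasound measurements; volume = (width)² × length/2; response = percent volume change at day 21.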

Data set [4] deals with C3(1)-T-antigen tumors. The data set can be described thus: Short-term tumor volume response, C3. In kind it is in vivo, mice (FVB/n). Conditions: C3(1)-T-antigen model; for Tumor response (change in tumor volume), in words: 21-day treatment. In outline:
as §1

The subject of data set [5] is MMTV-Neu tumors. The data set can be described thus: Overall survival of tumor-bearing mice, MMTV-Neu. In kind it is in vivo, mice (FVB/n). To be noted: MMTV-Neu model, single agent.

`CC(=O)O[C@H]1C(=O)[C@@]2(C)[C@H]([C@H](OC(=O)c3ccccc3)[C@]3(O)C[C@H](OC(=O)[C@H](O)[C@@H](NC(=O)c4ccccc4)c4ccccc4)C(C)=C1C3(C)C)[C@]1(OC(C)=O)CO[C@@H]1C[C@@H]2O` [paclitaxel] came in with an AUC(0-inf) in data set [1] (FVB/n (MMTV-Neu transgenic), mouse, plasma, ip, 10 mg/kg) of 6300 ng·h/mL. Moreover, in data set [1] (single IP dose 10 mg/kg, MMTV-Neu mice, tumor), the “AUC0-∞ in tumor” value came to 42.4 µg·h/g. Moreover, the “Tumor response (change in tumor volume), in words” value in data set [2], in data set [3] and in data set [4] was “no response” throughout.

Take `C#Cc1cccc(Nc2ncnc3cc(OCCOC)c(OCCOC)cc23)c1` [erlotinib]: the “Tumor response (change in tumor volume), in words” value in data set [3] is on record as “highly effective”. Besides, the “Extension of lifespan, in words” value in data set [5] is given as “to some extent”. Also, the “Subset of treated mice showing potent activity” value in data set [4] is reported as roughly 40%.

In the case of `CS(=O)(=O)CCNCc1ccc(-c2ccc3ncnc(Nc4ccc(OCc5cccc(F)c5)c(Cl)c4)c3c2)o1` [lapatinib], the entries for the “Tumor response (change in tumor volume), in words” value in data set [2], in data set [3] and in data set [4] were “neither erlotinib nor lapatinib were effective”, “exceptional efficacy; also recorded: highly effective; also recorded: complete tumor regression” and “ineffective”, respectively. The compound also yielded a Tumor regression in data set [3] (all tumors) of roughly 100%. In addition, in data set [5], the “Extension of lifespan, in words” value is recorded as “greatly extended lifespan”. Also, the Median survival in data set [5] (untreated median 29 days) is given as 154 days.

Turning to `N.N.O=C([O-])C1(C(=O)[O-])CCC1.[Pt+2]` [carboplatin, Carboplatin], the “Tumor response (change in tumor volume), in words” value in data set [2], in data set [3] and in data set [4] was “modest but significant responses” in each case.
